We go through twelve molecules from ChEMBL document CHEMBL4610125, “Evaluation of Manassantin A Tetrahydrofuran Core Region Analogues and Cooperative Therapeutic Effects with EGFR Inhibition” (J Med Chem, 2020).

The source made the active and inactive calls. The calls are words filed in the database; no cut-off is given here.

Series [1] relates to Lewis lung carcinoma cell line. The series can be described thus: Antitumor activity against mouse LLC cells allografted in C57BL/6J mouse assessed as inhibition of tumor growth at 5 mg/kg, ip dosed every 3 days for 17 days starting from 2 days after inoculation and co-treated with 5 mg/kg, ip EGFR inhibitor gefitinib relative to control. The settings on record: read-out: TGI. It is filed as functional. In outline:
(§1)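 Male C57BL/6 mice, 5−6 weeks old, were given LLC cells (2 × 10⁵ in 200 μL serum-free medium) s.c. into the dorsal flanks on Day 0. From day 2, groups of n = 5 received 5 mg/kg i.p. […]. Tumor size was measured three times a week and tumor weight at sacrifice. Statistics were versus the vehicle control.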

For series [2], the system named is Lewis lung carcinoma cell line. As to the kind of experiment: Antitumor activity against mouse LLC cells allografted in C57BL/6J mouse assessed as reduction of tumor weight at 5 mg/kg, ip dosed every 3 days for 17 days starting from 2 days after inoculation and co-treated with 5 mg/kg, ip EGFR inhibitor gefitinib relative to control. It is filed as functional, organism-based. In outline: as §1

The test system of series [3] is Lewis lung carcinoma cell line. As to the kind of experiment: Antitumor activity against mouse LLC cells allografted in C57BL/6J mouse assessed as reduction tumor weight at 5 mg/kg, ip dosed every 3 days for 17 days starting from 2 days after inoculation relative to control. Type of series: functional, organism-based. In outline:
as §1

Series [4] can be described thus: Toxicity in C57BL/6J mouse allografted with mouse LLC cells assessed as effect on body weight at 5 mg/kg, ip dosed every 3 days for 17 days starting from 2 days after inoculation and co-treated with 5 mg/kg, ip EGFR inhibitor gefitinib. Type of series: organism-based, Lewis lung carcinoma. Particulars: in vivo. Summed up: as §1
Series [5] concerns Lewis lung carcinoma cell line. The series can be described thus: animal or person. The settings on record: Mus musculus, ip, read-out: TGI. It is filed as functional.
The nature of series [6]: Toxicity in C57BL/6J mouse allografted with mouse LLC cells assessed as effect on body weight at 5 mg/kg, ip dosed every 3 days for 17 days starting from 2 days after inoculation. It is filed as organism-based, Lewis lung carcinoma. The settings on record: in vivo. Summed up: as §1
The subject of series [7] is HEK-293T. The series can be described thus: Inhibition of HIF1 transactivation activity in HEK293T cells transfected with pGL3-5HRE-VEGF-luciferase at 0.01 to 1 uM incubated for 24 hrs under hypoxia condition by luciferase reporter gene assay. Type of series: cell-based. Particulars: Homo sapiens. Summed up:
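HEK-293T cells were seeded at 5 × 10³/well, left 24 h, then co-transfected with a 5×HRE (human VEGF promoter) firefly luciferase plasmid and a pRL-SV40 Renilla plasmid. Cells were exposed to hypoxia (1% O₂) with serially diluted compound (0, 0.01, 0.1, 1 μM) for 24 h, with 10 μM 17-AAG as reference. Dual-Glo readout, with firefly normalized to Renilla. Three independent experiments.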
(In general: In a reporter assay the amount or activity of a reporter protein is the signal.)

Take `COc1ccc([C@@H](O)[C@@H](C)Oc2ccc([C@H]3O[C@H](c4ccc(O[C@H](C)[C@H](O)c5ccc(OC)c(OC)c5)c(OC)c4)[C@H](C)[C@H]3C)cc2OC)cc1OC`: the figures for the inhibition in vivo at 5 mg/kg in series [1] and in series [5] were 80% and 30%, respectively. The outcome in series [2] and in series [3] was Active. For the same molecule, the Activity result in series [4] and in series [6] was “Non-Toxic” throughout. Moreover, the inhibition entry in series [7] was “Active”.

On to `COc1ccc(C(=O)[C@@H](C)Oc2ccc(CC3(Cc4ccc(O[C@H](C)C(=O)c5ccc(OC)c(OC)c5)c(OC)c4)SCCCS3)cc2OC)cc1OC`, for which the inhibition entry in series [7] is “inactive”.

Turning to `COc1ccc(C(=O)[C@H](C)Oc2ccc(/C=C/c3ccc(O[C@H](C)C(=O)c4ccc(OC)c(OC)c4)c(OC)c3)cc2OC)cc1OC`, in series [7], the inhibition result was “inactive”.

Regarding `COc1ccc(C(=O)[C@@H](C)Oc2ccc([C@@H]3CC[C@@H](c4ccc(O[C@H](C)C(=O)c5ccc(OC)c(OC)c5)c(OC)c4)O3)cc2OC)cc1OC`, the inhibition result in series [7] is “Dose-dependent effect”.

`COc1cc2ncnc(Nc3ccc(F)c(Cl)c3)c2cc1OCCCN1CCOCC1`: the outcome in series [3] was Active.

In the case of `COc1ccc(C(=O)[C@@H](C)Oc2ccc(-c3cccc(-c4ccc(O[C@H](C)C(=O)c5ccc(OC)c(OC)c5)c(OC)c4)c3)cc2OC)cc1OC`, the inhibition result in series [7] is “inactive”.

For `COc1ccc(C(=O)[C@@H](C)Oc2ccc([C@@H]3C[C@@H](C)[C@@H](c4ccc(O[C@H](C)C(=O)c5ccc(OC)c(OC)c5)c(OC)c4)O3)cc2OC)cc1OC`, the inhibition result in series [7] is “Dose-dependent effect”.

`COc1ccc(C(=O)[C@@H](C)Oc2ccc([C@@H]3CCC[C@H](c4ccc(O[C@H](C)C(=O)c5ccc(OC)c(OC)c5)c(OC)c4)O3)cc2OC)cc1OC`: the inhibition result in series [7] was “inactive”.

Take `COc1ccc(C(=O)[C@@H](C)Oc2ccc([C@@H]3CC[C@@H](c4ccc(O[C@H](C)C(=O)c5ccc(OC)c(OC)c5)c(OC)c4)N3)cc2OC)cc1OC`: the inhibition result in series [7] is “Dose-dependent effect”.

Consider `C=CCN1[C@H](c2ccc(O[C@H](C)C(=O)c3ccc(OC)c(OC)c3)c(OC)c2)CC[C@H]1c1ccc(O[C@H](C)C(=O)c2ccc(OC)c(OC)c2)c(OC)c1`, for which the inhibition entry in series [7] is “inactive”.

Consider `COc1ccc(C(=O)[C@@H](C)Oc2ccc(-c3cccc(-c4ccc(O[C@H](C)C(=O)c5ccc(OC)c(OC)c5)c(OC)c4)n3)cc2OC)cc1OC`, for which the inhibition entry in series [7] is “inactive”.

On to `COc1ccc(C(=O)[C@@H](C)Oc2ccc(C3=C(c4ccc(O[C@H](C)C(=O)c5ccc(OC)c(OC)c5)c(OC)c4)CCC3)cc2OC)cc1OC`, for which the inhibition entry in series [7] is “inactive”.
